Experimental data as given in ChEMBL document CHEMBL1137569, “Pharmacomodulations around the 4-oxo-1,4-dihydroquinoline-3-carboxamides, a class of potent CB2-selective cannabinoid receptor ligands: consequences in receptor affinity and functionality” (J Med Chem, 2007).

What was measured:
Cannabinoid receptor 2 [1] = biological target: T1, Cannabinoid receptor 2 (Homo sapiens, UniProt P34972); assay: Inhibition of human CB2 receptor expressed in CHO cells; format: cell-based
Cannabinoid receptor 2 [2] = biological target: T1, Cannabinoid receptor 2; assay: Displacement of [3H]CP-55940 from human CB2 receptor expressed in CHO cells; format: cell-based; set-up: concentration or dose not given beside the values
How it was run: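 Competitive radioligand binding on membranes from CHO cells expressing hCB2, with [3H]-CP-55,940 as tracer. Compounds were first screened at 10 µM. Ki at CB2 was then determined for those displacing more than 60% of specific binding.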

Cannabinoid receptor 2 [3] = biological target: T1, Cannabinoid receptor 2; assay: Displacement of [3H]SR-141716A from human CB2 receptor expressed in CHO cells at 10 uM; format: cell-based
[4] = biological target: Cannabinoid receptor 1 (Homo sapiens) (UniProt P21554); assay: Displacement of [3H]SR-141716A from human CB1 receptor expressed in CHO cells at 10 uM; format: cell-based
How it was run: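 Single-concentration (10 µM) competition screen on membranes from CHO cells expressing hCB1, with [3H]SR-141716A as radioligand. Read-out is percent displacement of the radioligand from its binding site.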

Cannabinoid receptor 2 [5] = biological target: T1, Cannabinoid receptor 2; assay: Activity at human CB2 receptor expressed in CHO cells assessed as stimulated [35S]GTP-gamma-S binding relative to control; format: functional, cell-based; set-up: concentration or dose not given beside the values

T1 sequence (P34972 whole entry): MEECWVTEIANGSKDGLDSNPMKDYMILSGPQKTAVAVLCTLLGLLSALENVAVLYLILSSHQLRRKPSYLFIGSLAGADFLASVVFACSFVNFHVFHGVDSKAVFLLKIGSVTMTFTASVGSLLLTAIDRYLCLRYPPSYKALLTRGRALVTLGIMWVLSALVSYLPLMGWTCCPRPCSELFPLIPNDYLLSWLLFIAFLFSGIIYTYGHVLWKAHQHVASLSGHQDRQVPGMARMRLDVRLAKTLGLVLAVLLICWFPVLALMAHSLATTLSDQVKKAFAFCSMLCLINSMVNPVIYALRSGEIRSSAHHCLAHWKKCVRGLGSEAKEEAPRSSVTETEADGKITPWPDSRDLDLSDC
Sequence of Cannabinoid receptor 1 (Homo sapiens) (P21554 whole entry): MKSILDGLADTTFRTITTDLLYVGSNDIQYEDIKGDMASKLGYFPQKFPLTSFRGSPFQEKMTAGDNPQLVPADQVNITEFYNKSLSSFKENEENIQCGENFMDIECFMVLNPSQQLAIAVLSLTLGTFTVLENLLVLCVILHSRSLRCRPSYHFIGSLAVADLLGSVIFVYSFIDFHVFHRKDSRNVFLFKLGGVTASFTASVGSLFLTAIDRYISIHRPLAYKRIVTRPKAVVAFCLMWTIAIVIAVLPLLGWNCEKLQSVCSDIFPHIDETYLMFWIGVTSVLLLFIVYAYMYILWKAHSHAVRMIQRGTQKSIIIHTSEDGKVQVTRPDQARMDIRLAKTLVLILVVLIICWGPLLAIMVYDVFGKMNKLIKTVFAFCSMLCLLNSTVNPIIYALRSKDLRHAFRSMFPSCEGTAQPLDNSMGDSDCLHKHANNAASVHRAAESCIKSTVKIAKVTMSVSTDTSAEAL

For `O=C(c1cn(Cc2ccc(F)cc2)c2ccccc2c1=O)c1cccc2ccccc12`, which Ki (Cannabinoid receptor 2 [1]) is on record?
The Ki was 225 nM.

And the Activity (Cannabinoid receptor 2 [2])?
Its Activity is 112%.

And the Activity (Cannabinoid receptor 2 [3])?
Its Activity is 70%.

Which results are given for `CCCCCn1cc(C(=O)c2cccc3ccccc23)c(=O)c2ccccc21`?
Ki (Cannabinoid receptor 2 [1]): 154 nM; Activity (Cannabinoid receptor 2 [2]): 97%; Activity [4]: 56%

How did the Ki (Cannabinoid receptor 2 [1]) turn out when `CCCCCn1cc(NC(=O)CCc2ccccc2)c(=O)c2ccccc21` was run?
The Ki was 1130 nM.

And the Activity (Cannabinoid receptor 2 [2])?
Its Activity is 83.4%.

And the Activity (Cannabinoid receptor 2 [5])?
The Activity was 183%.

Which results are given for `CC12CC3CC(C)(C1)CC(NC(=O)c1cn(Cc4ccc(F)cc4)c4ccccc4c1=O)(C3)C2`?
Ki (Cannabinoid receptor 2 [1]): 83.4 nM; Activity (Cannabinoid receptor 2 [2]): 93.2%; Activity (Cannabinoid receptor 2 [5]): 157%

For `CCCCCn1cc(C(=O)NCC23CC4CC(CC(C4)C2)C3)c(=O)c2ccccc21`, which Ki (Cannabinoid receptor 2 [1]) is on record?
The Ki was 50.6 nM.

And the Activity (Cannabinoid receptor 2 [2])?
Its Activity is 87.2%.

And the Activity (Cannabinoid receptor 2 [5])?
The Activity was 155%.

Which results are given for `CCCCCn1c(-c2ccccc2)c(C(=O)NC23CC4CC(C)(CC(C)(C4)C2)C3)c(=O)c2ccccc21`?
Ki (Cannabinoid receptor 2 [1]): 119 nM; Activity (Cannabinoid receptor 2 [2]): 97.2%; Activity (Cannabinoid receptor 2 [5]): 27.1%

With `CCCCCn1cc(C(=O)NC23CC4CC(C)(CC(C)(C4)C2)C3)c(=O)c2cccnc21` as the compound, how does the Ki (Cannabinoid receptor 2 [1]) read?
The Ki was 23.5 nM.

What about the Activity (Cannabinoid receptor 2 [2]) of the same compound?
Its Activity is 102%.

What about the Activity (Cannabinoid receptor 2 [5]) of the same compound?
The Activity was 124%.

What does the source list for `CCCCCn1cc(C(=O)NC23CC4CC(C)(CC(C)(C4)C2)C3)c(=O)c2cnccc21`?
Ki (Cannabinoid receptor 2 [1]): 30.9 nM; Activity (Cannabinoid receptor 2 [2]): 95%; Activity (Cannabinoid receptor 2 [5]): 136%

Which Ki (Cannabinoid receptor 2 [1]) does the source give for `CCCCCn1c(-c2ccccc2)c(C(=O)NC23CC4CC(CC(C4)C2)C3)c(=O)c2ccccc21` here?
Its Ki is 338 nM.

And the Activity (Cannabinoid receptor 2 [2])?
Its Activity is 94.9%.

What about the Activity (Cannabinoid receptor 2 [5]) of the same compound?
The Activity was 26.5%.
